TRPC4 agonist = activators of mouse TRPC4 channel; Q9QUQ5; HEK293 TRPC4beta/mu-opioid, Fluo4 calcium fluorescence; stronger effect = higher value; B-score at 10 µM; hit rate 0.49% among 310,000; AID 2237;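 active = B-score above 5 SD of library B-scores, and initial fluorescence ratio not above library mean plus 5 SD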;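 also: positive B-score marks a calcium rise read as TRPC4 activation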
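System: HEK293 cells stably co-expressing mouse TRPC4beta and mu-opioid receptor; Schedule: Fluo4 dye loading 45 min at room temperature, 110 s recording; Detection: Fluo4 fluorescence, kinetic; Evaluation: B-scored integrated calcium fluorescence ratio; Controls: buffer (low) and maximal DAMGO (high).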
TRPC4 block = inhibitors of mouse TRPC4 channel; Q9QUQ5; HEK293 TRPC4beta/mu-opioid, DAMGO-evoked Fluo4 calcium flux; stronger effect = lower value; B-score at 10 µM; hit rate 0.39% among 300,000; AID 2247;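 active = B-score over 3 SD under the library average, no early fluorescence shift, positive overall ratio signal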
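material = TRPC4beta/mu-opioid receptor HEK293 cell line | probe or stimulus = sequential submaximal and maximal DAMGO stimulation | compound dosing = one concentration per compound | measured by = Fluo4 Ca2+ flux fluorescence | evaluation = integrated fluorescence ratio relative to baseline, converted to per-well B score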
Pemphigus Ab inh = blocks pemphigus antibody binding to human desmoglein-3. DSG3-coupled beads, scFv-anti-DSG3-GFP binding, flow cytometry; stronger effect = lower value. binding (percent of control), % at 10 µM. hit rate 0.48% among 310,000;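 active = binding more than 3 SD below its plate's average and above zero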
Target sequence (P32926 whole entry, looked up): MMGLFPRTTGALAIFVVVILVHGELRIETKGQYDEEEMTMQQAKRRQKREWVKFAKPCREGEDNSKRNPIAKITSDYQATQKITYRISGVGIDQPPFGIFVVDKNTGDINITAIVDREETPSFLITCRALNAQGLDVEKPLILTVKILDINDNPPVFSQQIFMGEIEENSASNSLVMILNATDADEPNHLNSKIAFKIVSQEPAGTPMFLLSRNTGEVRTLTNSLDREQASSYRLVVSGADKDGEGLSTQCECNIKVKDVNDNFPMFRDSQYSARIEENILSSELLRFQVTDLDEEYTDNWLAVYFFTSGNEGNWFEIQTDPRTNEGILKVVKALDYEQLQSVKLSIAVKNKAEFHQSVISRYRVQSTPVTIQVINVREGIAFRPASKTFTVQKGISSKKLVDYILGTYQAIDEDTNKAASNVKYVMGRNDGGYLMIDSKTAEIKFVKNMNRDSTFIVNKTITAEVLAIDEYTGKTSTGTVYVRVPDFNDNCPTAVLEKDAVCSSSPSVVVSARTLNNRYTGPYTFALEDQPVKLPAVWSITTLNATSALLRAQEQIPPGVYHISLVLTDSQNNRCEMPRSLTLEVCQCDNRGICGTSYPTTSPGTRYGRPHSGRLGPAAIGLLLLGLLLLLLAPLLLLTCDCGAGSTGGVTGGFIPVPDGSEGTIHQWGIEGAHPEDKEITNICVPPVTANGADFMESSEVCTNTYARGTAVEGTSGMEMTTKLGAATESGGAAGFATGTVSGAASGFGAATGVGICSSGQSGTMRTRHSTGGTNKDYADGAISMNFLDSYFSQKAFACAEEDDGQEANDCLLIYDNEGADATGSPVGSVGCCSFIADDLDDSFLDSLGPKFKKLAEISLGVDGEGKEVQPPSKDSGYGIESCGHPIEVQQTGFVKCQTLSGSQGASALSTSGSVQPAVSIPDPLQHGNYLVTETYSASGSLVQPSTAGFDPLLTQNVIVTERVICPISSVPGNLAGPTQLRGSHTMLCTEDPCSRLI
TRPC6 act = activators of mouse TRPC6 channel; Q61143; HEK293-TRPC6 membrane potential dye fluorescence; stronger effect = higher value; B-score at 10 µM; hit rate 0.13% among 310,000; AID 2550;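 active = B-score of the integrated fluorescence ratio above library mean plus 3 SD, and starting fluorescence ratio within library mean plus 5 SD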;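 also: higher score means more depolarization so channel activation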
TRPC6 inh = mouse TRPC6 channel inhibition. B-score at 10 µM. HEK293-TRPC6, membrane potential dye, ACh-evoked depolarization; stronger effect = lower value. hit rate 1.1% among 310,000. Q61143;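 active = B-score under library mean minus 3 SD, initial fluorescence not abnormally high, positive integrated signal ratio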;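 also: B-score derived from integrated fluorescence ratio over the kinetic read; more negative B-score means stronger inhibition of depolarization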
TRPC4 potent = allosterically enhances the mouse TRPC4 cation channel; hit rate 0.42% among 310,000; AID 2227; HEK293 TRPC4beta/mu-opioid, DAMGO EC20, Fluo-4 Ca2+ flux; stronger effect = higher value; B-score at 10 µM;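 active = B-score of calcium response area above 5 SD of library B-scores, with initial fluorescence ratio within 5 SD of library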
A number is an active result; n = inactive; x = no result shown. Shown are actives, neighbours in structure and some others; about 2.5% of the full set was active somewhere.

SMILES	TRPC4 agonist	TRPC4 block	Pemphigus Ab inh	TRPC6 act	TRPC6 inh	TRPC4 potent
COc1ccc([N+](=O)[O-])cc1N/C(=N/S(=O)(=O)c1ccccc1)c1ccccc1	n	n	n	n	n	n
CCOC(=O)Nc1ccc(Oc2ccccc2)cc1	n	n	n	n	n	n
COc1ccc(CN=Cc2[nH]c3ccc(Br)c(Cl)c3c2O)cc1	n	n	n	16	n	n
CCC(C)(C)n1nnnc1CN(Cc1cccs1)Cc1cc2cc(OC)ccc2[nH]c1=O	n	n	n	n	n	11
Cc1ccc(CSc2nnc(Nc3ccc(C)cc3)s2)cc1	n	n	67.1	n	n	n
COc1ccccc1-n1cnc2c(c1=O)c1nc3ccccc3nc1n2-c1ccc(C)c(C)c1	n	n	35	n	n	n
O=C(CCNC(=O)c1ccc(Br)cc1)Nc1ccccc1N1CCCCC1	n	-6	n	n	n	n
O=C(Nc1ccc(F)cc1)Nc1ccc([N+](=O)[O-])cn1	n	n	54.3	n	n	n
COc1cc2[nH]c(=O)n3nc(-c4ccccc4)nc3c2cc1OC	n	n	x	n	n	n
COc1ccc(-c2cc(C(=O)NCC(c3ccccc3)N(C)C)c3ccccc3n2)cc1OC (configuration not stated)	90	n	n	n	n	n
O=C(c1cc2c(s1)-c1ccccc1S(=O)(=O)C2)N1CCN(Cc2ccccc2)CC1	n	n	n	n	n	10
CN1CCN(Cc2nc3ccccc3n2C)CC1CCO (configuration not stated)	n	n	n	n	n	19
CCn1cc(CN2CCC(n3nccc3NC(=O)CCOc3ccccc3)CC2)cn1	72	n	n	n	n	n
Cc1cccc(CN2CCC(C(=O)Nc3ccc(-n4nc(C)cc4C)cc3)CC2)n1	n	n	n	n	n	n
Cc1ccccc1C(=O)Nc1nnc(S(=O)(=O)N2CCCCCC2)s1	n	n	-6.6	n	n	n
CCCCN(CC)CCCNC(=O)C1c2ccccc2C(=O)N(C)C1c1cn(C)c2ccccc12 (configuration not stated)	80	n	x	n	n	n
O=C(N/N=C/c1ccncc1)c1sc2ccccc2c1Cl	n	n	-1.9	n	n	n
CCCCOc1ccc(C(=O)N(C)CC(=O)Nc2ccc(C)cc2)cc1	n	n	n	n	n	n
CC(C)(C)NCC(O)(c1ccc(Cl)cc1)c1ccc(Cl)cc1	n	n	n	n	n	n
CC1CN(c2sc(S(C)(=O)=O)nc2S(=O)(=O)c2ccc(Cl)cc2)CC(C)O1 (configuration not stated)	n	n	75	n	n	n
COc1cccc(/C=C2\SC(=S)N(CC3CCCO3)C2=O)c1 (configuration not stated)	n	-6	n	n	n	n
CCN(CC)CCn1c(=O)n(-c2ccc(Cl)cc2)c(=O)c2c3c(sc21)CN(C)CC3	n	n	x	n	n	n
COC(=O)C1CN(Cc2ccccc2)C(=O)C1=O (configuration not stated)	x	x	n	x	x	x
CC(C)CNC(=O)c1cccc(NC(=O)C(C)Oc2ccccc2)c1 (configuration not stated)	n	n	n	n	n	n
COCCNC(=O)C(c1ccccc1)N(Cc1cccs1)C(=O)Cn1nnc2ccccc21 (configuration not stated)	n	n	n	n	n	n
SMILES	TRPC4 agonist	TRPC4 block	Pemphigus Ab inh	TRPC6 act	TRPC6 inh	TRPC4 potent
Cc1ccccc1NS(=O)(=O)c1ccc2[nH]cc(C(=O)NCCCN3CCOCC3)c(=O)c2c1	n	x	n	n	-6	n
O=C(Nc1ccc(Cl)c(S(=O)(=O)N2CCCCC2)c1)c1ccco1	x	x	n	x	x	x
C(=N\N(Cc1ccccc1)c1ccccc1)/c1cccnc1	n	-6	n	n	n	n
Cn1c(=O)c2c(nc(SCCN3CCOCC3)n2Cc2ccc(F)cc2)n(C)c1=O	n	n	n	n	n	n
CC(=O)Nc1ccc(CN2CCCC(C(=O)c3ccc(C(F)(F)F)cc3)C2)cc1 (configuration not stated)	234	n	n	n	n	n
COc1cccc(-c2ccc(NC(=O)C3CCCN(Cc4cccc(C)n4)C3)cc2)c1 (configuration not stated)	x	x	n	x	x	x
O=C(N/N=C/c1ccc(F)cc1)c1cc(-c2ccco2)nc2ccccc12	n	n	27.8	n	n	n
CC(=O)Nc1sc2c(c1C(N)=O)CCCC2	n	n	n	n	n	n
Cc1ccc(-c2cc(C(=O)NCCCN3CCCC3)c3ccccc3n2)cc1C	n	n	n	n	n	15
CCOC(=O)c1cc2c(=O)n3ccccc3nc2n(C(C)C)c1=NC(=O)c1c(-c2ccccc2Cl)noc1C	n	-8	n	n	n	n
COCc1cc(C)nc(OCC(=O)N/N=C/c2ccc(-c3cc([N+](=O)[O-])ccc3Cl)o2)c1C#N	n	n	n	n	n	n
C=CCNCc1cccn1-c1sc2c(c1C#N)CCCC2	n	n	n	n	n	n
O=C(CCCn1c(=S)[nH]c2cc3c(cc2c1=O)OCO3)N1CCN(c2ccccc2F)CC1	n	n	n	n	n	n
NC(=O)c1ccc(NC(=O)c2ccc3c(c2)CCN3S(=O)(=O)c2ccccc2)cc1	n	n	10.1	n	n	n
Cc1cccc(N2CCN(C(=O)C3CCN(S(=O)(=O)c4c(C)noc4C)CC3)CC2C)c1 (configuration not stated)	n	n	46	n	n	n
CCSc1nc2sc3c(c2c(=O)n1-c1ccccc1)CCN(C)C3	n	n	n	n	n	n
CC(=O)Nc1ccc(NC(=O)CSc2nnc(-c3ccc4c(c3)OCO4)o2)cc1	x	x	-15	x	x	x
CC(C)(C)c1cc(C(=O)Nc2cccnc2)cc(C(=O)Nc2cccnc2)c1	n	n	n	n	n	n
COc1cccc(-c2nc(NCc3ccccc3)c3ccccc3n2)c1O	n	n	n	n	n	n
CC(C)c1ccc(NC(=O)c2cc([N+](=O)[O-])ccc2N2CCOCC2)cc1	n	n	n	n	n	n
CN1CCN(NC(=O)c2ccc(Cl)c([N+](=O)[O-])c2)CC1	44	n	x	n	n	n
N#Cc1ccc(/C=C/C(=O)c2ccco2)cc1	n	n	n	n	n	n
Cc1[nH]c2ccccc2c1CN1CCC(Cc2ccccc2)CC1	67	n	n	n	n	n
CCN(CC)CCNC(=O)COc1ccc(OC)cc1	n	n	n	n	n	n
Cc1nnc(NC(=O)CSc2cn(Cc3ccccc3)c3ccccc23)s1	n	n	-20	n	n	n
O=C(Nc1ccc(Oc2ccccc2)nc1)C1CCN(Cc2ccccc2)CC1	n	-6	n	n	n	n
CCOC(=O)[C@H]1[C@H]2COc3ccc(OC)cc3[C@@H]2N2C(=O)CN(C)C(=O)[C@@]12C	x	x	n	x	x	x
Oc1ccc(Cl)cc1Nc1nc(NCC2CCCO2)c2ccccc2n1 (configuration not stated)	n	n	n	n	n	n
CCOc1ccc(OCc2ccc(C(=O)N3CCCCC3)o2)cc1	n	n	n	n	n	10

Compound activity (PubChem BioAssay)
